Results as given in paper PMC4489446 (Memórias do Instituto Oswaldo Cruz, 2015).

Key:
[1] = tested on: Leishmania amazonensis promastigotes; experiment: In vitro activity against promastigotes; assay type: cell-based; conditions: 72 h; for IC50: Leishmania amazonensis; for MPC (minimal parasiticide concentration): promastigotes, 26 °C, mean ± SD
How it was run: (§1)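 Strains: L. amazonensis MHOM/77/LTB0016, L. infantum MHOM/FR/78/LEM75, L. braziliensis MHOM/BR/75/M2 903. Log-phase promastigotes at 5 x 10^5/mL in Schneider's with 10% heat-inactivated FBS; compound added from two-fold DMSO stocks (4 mg/mL–3.9 µg/mL), DMSO at most 0.5%. Incubated 72 h at 26 °C. MPC = geometric mean (4 replicates) of concentrations fully stopping motility, by microscope. Then p-nitrophenyl phosphate, 3 h 37 °C, A405, minus parasite-free drug wells. IC50 by Emax sigmoid fit; at least three repeats.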

Leishmania amazonensis = experiment: Mouse model of experimental cutaneous leishmaniasis, lesion size; assay type: in vivo, BALB/c mice; conditions: furvina 2 mg/Kg, UC245 100 mg/Kg; for average lesion size with respect to the control group: experiment 2: early lesions, intraperitoneal every 12 h for 14 days, 28 days of follow up; for effect on chronic lesions (in words): experiment 3: chronic lesions, 18 weeks post-infection, every 12 h for 14 days
How it was run: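 Female BALB/c mice (16-18 g, 6-8 weeks) infected intradermally in the footpad with 5 x 10^6 stationary-phase promastigotes. Intraperitoneal dosing every 12 h for 14 days, test compounds in Miglyol 810. Controls were untreated infected mice and amphotericin B (1 mg/Kg in early lesions; 5 mg/Kg every 48 h in chronic). Lesions measured weekly by Vernier calliper; chronic size taken as dorsoplantar × lateral diameter.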

[2] = tested on: Leishmania braziliensis promastigotes; experiment: In vitro activity against promastigotes; assay type: cell-based; conditions: 72 h; for IC50: Leishmania braziliensis; for MPC (minimal parasiticide concentration): promastigotes, 26 °C, mean ± SD
How it was run: as §1

[3] = tested on: Leishmania infantum promastigotes; experiment: In vitro activity against promastigotes; assay type: cell-based; conditions: 72 h; for IC50: Leishmania infantum; for MPC (minimal parasiticide concentration): promastigotes, 26 °C, mean ± SD
How it was run: as §1

[4] = Cytotoxicity against mammalian cells; assay type: cell-based; conditions: human, HeLa-KB cells (subline of HeLa, ATCC CCL-17)
How it was run: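 HeLa-KB cells seeded at 4 x 10^4/mL in RPMI-1640 with 10% heat-inactivated FCS and held 24 h (5% CO2). Medium was replaced by test compound in fresh medium, 30 µg/mL to 100 ng/mL, in triplicate, with a podophyllotoxin positive control. After 72 h, alamarBlue for 4 h, then fluorescence at 530/585 nm. CC50 from a nonlinear Emax sigmoid fit; at least three repeats.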

[5] = tested on: promastigotes of Leishmania amazonensis, Leishmania infantum and Leishmania braziliensis; assay type: cell-based; conditions: read-out: Average IC50
How it was run: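 IC50 was measured separately for L. amazonensis, L. infantum and L. braziliensis promastigotes. Each assay: 72 h at 26 °C, phosphatase read-out (p-nitrophenyl phosphate, A405), Emax sigmoid fit. The average IC50 is the arithmetic mean of the three species' IC50 values.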

[6] = tested on: intracellular amastigotes; experiment: Activity against intracellular amastigotes in mouse peritoneal macrophages; assay type: cell-based; conditions: drug concentrations not toxic to mouse peritoneal macrophages used as host cells; data not shown

SMILES	IC50 [1] [µM]	MPC (minimal parasiticide concentration) ([1]; complete arrest of motion) [µM]	average lesion size with respect to the control group (Leishmania amazonensis) [%]	effect on chronic lesions (in words) (Leishmania amazonensis)	IC50 [2] [µM]	MPC (minimal parasiticide concentration) ([2]; complete arrest of motion) [µM]	IC50 [3] [µM]	MPC (minimal parasiticide concentration) ([3]; complete arrest of motion) [µM]	CC50 at 72 h [4] [µM]	IC50 [5] [µM]	efficacy in reducing the percentage of infected cells [6]	MPC (minimal parasiticide concentration) ([1]; amphotericin B) [nm]	MPC (minimal parasiticide concentration) ([2]; amphotericin B) [nm]	MPC (minimal parasiticide concentration) ([3]; amphotericin B) [nm]
O=[N+]([O-])C(Br)=Cc1ccc(Br)o1 [Furvina, 2-bromo-5-(2-bromo-2-nitrovinyl)-furan]	0.8 ± 0.3	5.2 ± 0.4	59	progressively decreased lesion sizes	0.9 ± 0.4	1.7 ± 0.4	1.2 ± 0.3	2.9 ± 0.3	13.6 ± 2.2	0.97	under 50%			
COc1cc([C@@H]2c3cc4c(cc3[C@H](O)[C@H]3COC(=O)[C@H]23)OCO4)cc(OC)c1OC [podophyllotoxin, reference compound]									0.0053 ± 0.0014					
C[C@@H]1[C@H](O)[C@@H](C)/C=C/C=C/C=C/C=C/C=C/C=C/C=C/[C@H](O[C@@H]2O[C@H](C)[C@@H](O)[C@H](N)[C@@H]2O)C[C@@H]2O[C@](O)(C[C@@H](O)C[C@@H](O)[C@H](O)CC[C@@H](O)C[C@@H](O)CC(=O)O[C@H]1C)C[C@H](O)[C@H]2C(=O)O [Amphotericin B, amphotericin B, reference compound]	0.029 ± 0.005				0.014 ± 0.003		0.014 ± 0.004					55 ± 7	30 ± 6	17 ± 5
CC(=Cc1ccc(Br)o1)[N+](=O)[O-] [UC245, 2-bromo-5-(2-methyl-2-nitrovinyl)-furan]	0.9 ± 0.2	6.1 ± 0.4	55	did not show any efficacy	1 ± 0.3	5.7 ± 0.4	0.9 ± 0.3	2.7 ± 0.4	16.7 ± 1.8	0.93	under 50%			
